# Assays:
# [1] = target: Casein kinase I isoform gamma-1 (Homo sapiens) (UniProt Q9HCP0); test: Inhibition of wild-type human partial length CSNK1G1 (T15 to S353 residues) expressed in Escherichia coli BL21 assessed as residual activity at 1000 nM after 30 mins by Kinomescan method relative to control
# [2] = test system: Mast/stem cell growth factor receptor Kit (Homo sapiens), P10721 [V559D]; test: Inhibition of human partial length KIT V559D mutant (Y545 to D952 residues) expressed in Escherichia coli BL21 assessed as residual activity at 1000 nM after 30 mins by Kinomescan method relative to control
# In short: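 KINOMEscan binding panel of 456 kinases, with the test compound at a single concentration of 1 µM. Read-out is Percent Control.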
# [3] = target: Receptor-type tyrosine-protein kinase FLT3 (Homo sapiens) (UniProt P36888); test: Inhibition of wild-type human partial length FLT3 (V592 to Y969 residues) expressed in Escherichia coli BL21 assessed as residual activity at 1000 nM after 30 mins by Kinomescan method relative to control
# [4] = target: TRAF2 and NCK-interacting protein kinase (Homo sapiens) (UniProt Q9UKE5); test: Inhibition of wild-type human partial length TNIK (D4 to K311 residues) expressed in Escherichia coli BL21 assessed as residual activity at 1000 nM after 30 mins by Kinomescan method relative to control
# [5] = target: Testis-specific serine/threonine-protein kinase 1 (Homo sapiens) (UniProt Q9BXA7); test: Inhibition of wild-type human full length TSSK1B (M1 to Q367 residues) expressed in Escherichia coli BL21 assessed as residual activity at 1000 nM after 30 mins by Kinomescan method relative to control
# [6] = target: Serine/threonine-protein kinase RIO1 (Homo sapiens) (UniProt Q9BRS2); test: Inhibition of wild-type human full length RIOK1 (M1 to K568 residues) expressed in Escherichia coli BL21 assessed as residual activity at 1000 nM after 30 mins by Kinomescan method relative to control
# [7] = target: Homeodomain-interacting protein kinase 4 (Homo sapiens) (UniProt Q8NE63); test: Inhibition of wild-type human partial length HIPK4 (M1 to V384 residues) expressed in Escherichia coli BL21 assessed as residual activity at 1000 nM after 30 mins by Kinomescan method relative to control
# [8] = target: Tyrosine-protein kinase Blk (Homo sapiens) (UniProt P51451); test: Inhibition of wild-type human partial length BLK (G211 to L503 residues) expressed in Escherichia coli BL21 assessed as residual activity at 1000 nM after 30 mins by Kinomescan method relative to control
# [9] = target: Casein kinase I isoform epsilon (Homo sapiens) (UniProt P49674); test: Inhibition of wild-type human full length CSNK1E (M1 to K416 residues) expressed in Escherichia coli BL21 assessed as residual activity at 1000 nM after 30 mins by Kinomescan method relative to control
# In short: (§1)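 Single-point screen at a fixed 1 µM, run within a 456-kinase DiscoveRx KINOMEscan panel. Each kinase's read-out is Percent Control, i.e. signal relative to a control without compound. Hits were scored by a Percent Control < 35 cut-off, and an S(35) selectivity score was calculated across the non-mutant kinases.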
# [10] = target: Activin receptor type-1 (Homo sapiens) (UniProt Q04771); test: Inhibition of wild-type human ACVR1 (C188 to C509 residues) expressed in Escherichia coli BL21 assessed as residual activity at 1000 nM after 30 mins by Kinomescan method relative to control; in short: as §1
# [11] = target: Mitogen-activated protein kinase 11 (Homo sapiens) (UniProt Q15759); test: Inhibition of wild-type human full length p38-beta (M1 to Q364 residues) expressed in Escherichia coli BL21 assessed as residual activity at 1000 nM after 30 mins by Kinomescan method relative to control
# [12] = target: Ribosomal protein S6 kinase alpha-3 (Homo sapiens) (UniProt P51812); test: Inhibition of wild-type human partial length C-terminal RSK3 kinase domain 2 (V403 to K700 residues) expressed in Escherichia coli BL21 assessed as residual activity at 1000 nM after 30 mins by Kinomescan method relative to control
# [13] = target: Insulin-like growth factor 1 receptor (Homo sapiens) (UniProt P08069); test: Inhibition of wild-type human partial length IGF1R (L972 to D1294 residues) expressed in Escherichia coli BL21 assessed as residual activity at 1000 nM after 30 mins by Kinomescan method relative to control
# [14] = target: Serine/threonine-protein kinase PLK4 (Homo sapiens) (UniProt O00444); test: Inhibition of wild-type human partial length PLK4 (M1 to S273 residues) expressed in HEK293 cells assessed as residual activity at 1000 nM after 30 mins by Kinomescan method relative to control; format: cell-based
# [15] = target: Serine/threonine-protein kinase WNK3 (Homo sapiens) (UniProt Q9BYP7); test: Inhibition of wild-type human partial length WNK3 (M1 to D434 residues) expressed in HEK293 cells assessed as residual activity at 1000 nM after 30 mins by Kinomescan method relative to control; format: cell-based
# [16] = test system: Proto-oncogene tyrosine-protein kinase receptor Ret (Homo sapiens), P07949 [V804M]; test: Inhibition of human partial length RET V804M mutant (E713 to D1014 residues) expressed in Escherichia coli BL21 assessed as residual activity at 1000 nM after 30 mins by Kinomescan method relative to control; in short: as §1
# [17] = target: cGMP-dependent protein kinase 1 (Homo sapiens) (UniProt Q13976); test: Inhibition of wild-type human partial length PRKG1 (L339 to F686 residues) expressed in Escherichia coli BL21 assessed as residual activity at 1000 nM after 30 mins by Kinomescan method relative to control
# [18] = target: Serine/threonine-protein kinase Sgk1 (Homo sapiens) (UniProt O00141); test: Inhibition of wild-type human partial length SGK (I60 to L431 residues) expressed in HEK293 cells assessed as residual activity at 1000 nM after 30 mins by Kinomescan method relative to control; format: cell-based
# [19] = target: Dual specificity mitogen-activated protein kinase kinase 4 (Homo sapiens) (UniProt P45985); test: Inhibition of wild-type human partial length MEK4 (S84 to D399 residues) expressed in HEK293 cells assessed as residual activity at 1000 nM after 30 mins by Kinomescan method relative to control; format: cell-based
# [20] = target: STE20/SPS1-related proline-alanine-rich protein kinase (Homo sapiens) (UniProt Q9UEW8); test: Inhibition of wild-type human partial length STK39 (P43 to I357 residues) expressed in HEK293 cells assessed as residual activity at 1000 nM after 30 mins by Kinomescan method relative to control; format: cell-based
# [21] = target: Mitotic checkpoint serine/threonine-protein kinase BUB1 (Homo sapiens) (UniProt O43683); test: Inhibition of wild-type human partial length BUB1 (Q724 to K1085 residues) expressed in HEK293 cells assessed as residual activity at 1000 nM after 30 mins by Kinomescan method relative to control; format: cell-based
# Tyrosine-protein kinase Blk (Homo sapiens), sequence (P51451 2-505 limits assumed): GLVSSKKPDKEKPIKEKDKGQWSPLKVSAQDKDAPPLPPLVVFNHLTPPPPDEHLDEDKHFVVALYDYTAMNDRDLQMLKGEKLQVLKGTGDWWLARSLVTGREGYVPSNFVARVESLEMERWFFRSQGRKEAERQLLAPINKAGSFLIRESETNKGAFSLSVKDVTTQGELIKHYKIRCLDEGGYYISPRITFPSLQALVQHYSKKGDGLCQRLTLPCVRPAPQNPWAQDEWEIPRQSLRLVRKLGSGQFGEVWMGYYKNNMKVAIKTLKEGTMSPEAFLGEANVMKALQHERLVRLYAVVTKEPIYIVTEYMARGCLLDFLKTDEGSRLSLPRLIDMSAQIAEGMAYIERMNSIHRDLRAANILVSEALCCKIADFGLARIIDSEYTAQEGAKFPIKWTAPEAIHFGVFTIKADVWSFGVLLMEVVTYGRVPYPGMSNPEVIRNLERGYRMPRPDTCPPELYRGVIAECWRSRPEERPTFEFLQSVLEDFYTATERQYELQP
# Dual specificity mitogen-activated protein kinase kinase 4 (Homo sapiens), sequence (P45985 whole entry, the tested form may be a part): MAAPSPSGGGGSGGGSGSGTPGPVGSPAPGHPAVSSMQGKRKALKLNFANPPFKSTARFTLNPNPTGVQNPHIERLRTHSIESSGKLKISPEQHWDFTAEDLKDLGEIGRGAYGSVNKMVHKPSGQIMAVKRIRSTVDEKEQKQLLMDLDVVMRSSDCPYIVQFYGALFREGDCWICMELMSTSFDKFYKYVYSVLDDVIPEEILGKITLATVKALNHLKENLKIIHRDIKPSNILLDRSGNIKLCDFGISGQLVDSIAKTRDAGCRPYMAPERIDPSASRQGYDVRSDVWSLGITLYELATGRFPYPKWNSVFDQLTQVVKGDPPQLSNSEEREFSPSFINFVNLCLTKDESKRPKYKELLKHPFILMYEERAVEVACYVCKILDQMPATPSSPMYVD
# cGMP-dependent protein kinase 1 (Homo sapiens), sequence (Q13976 whole entry, the tested form may be a part): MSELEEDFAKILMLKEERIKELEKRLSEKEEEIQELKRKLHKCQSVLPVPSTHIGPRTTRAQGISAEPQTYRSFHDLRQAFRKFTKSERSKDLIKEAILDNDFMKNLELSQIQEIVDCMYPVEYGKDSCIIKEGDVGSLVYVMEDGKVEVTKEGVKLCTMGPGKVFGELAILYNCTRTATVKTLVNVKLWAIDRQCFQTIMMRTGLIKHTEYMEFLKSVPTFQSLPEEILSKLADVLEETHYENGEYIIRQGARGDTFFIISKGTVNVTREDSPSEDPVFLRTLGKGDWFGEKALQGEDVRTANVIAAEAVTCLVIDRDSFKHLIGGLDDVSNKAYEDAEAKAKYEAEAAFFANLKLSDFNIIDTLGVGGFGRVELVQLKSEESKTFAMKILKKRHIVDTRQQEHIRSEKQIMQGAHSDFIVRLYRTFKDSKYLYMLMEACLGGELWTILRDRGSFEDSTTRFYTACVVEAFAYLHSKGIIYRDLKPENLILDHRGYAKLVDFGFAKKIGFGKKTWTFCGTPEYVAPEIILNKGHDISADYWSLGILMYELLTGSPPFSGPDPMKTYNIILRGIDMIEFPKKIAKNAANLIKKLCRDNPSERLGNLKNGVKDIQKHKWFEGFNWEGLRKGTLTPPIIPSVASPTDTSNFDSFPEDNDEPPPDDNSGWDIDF
# Casein kinase I isoform gamma-1 (Homo sapiens), sequence (Q9HCP0 whole entry, looked up, the tested form may be a part, canonical isoform): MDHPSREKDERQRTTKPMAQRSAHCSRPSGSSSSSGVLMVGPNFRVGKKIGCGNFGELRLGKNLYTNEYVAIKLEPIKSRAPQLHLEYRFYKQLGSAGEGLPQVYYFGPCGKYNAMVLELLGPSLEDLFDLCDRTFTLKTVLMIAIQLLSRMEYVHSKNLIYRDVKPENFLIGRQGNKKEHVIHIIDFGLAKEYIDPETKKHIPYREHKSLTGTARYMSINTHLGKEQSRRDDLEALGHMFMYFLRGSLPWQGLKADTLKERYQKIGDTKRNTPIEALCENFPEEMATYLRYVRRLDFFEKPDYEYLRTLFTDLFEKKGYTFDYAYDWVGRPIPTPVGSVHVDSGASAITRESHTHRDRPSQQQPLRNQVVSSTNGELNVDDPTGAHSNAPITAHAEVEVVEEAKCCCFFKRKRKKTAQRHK
# TRAF2 and NCK-interacting protein kinase (Homo sapiens), sequence (Q9UKE5 whole entry, looked up, the tested form may be a part): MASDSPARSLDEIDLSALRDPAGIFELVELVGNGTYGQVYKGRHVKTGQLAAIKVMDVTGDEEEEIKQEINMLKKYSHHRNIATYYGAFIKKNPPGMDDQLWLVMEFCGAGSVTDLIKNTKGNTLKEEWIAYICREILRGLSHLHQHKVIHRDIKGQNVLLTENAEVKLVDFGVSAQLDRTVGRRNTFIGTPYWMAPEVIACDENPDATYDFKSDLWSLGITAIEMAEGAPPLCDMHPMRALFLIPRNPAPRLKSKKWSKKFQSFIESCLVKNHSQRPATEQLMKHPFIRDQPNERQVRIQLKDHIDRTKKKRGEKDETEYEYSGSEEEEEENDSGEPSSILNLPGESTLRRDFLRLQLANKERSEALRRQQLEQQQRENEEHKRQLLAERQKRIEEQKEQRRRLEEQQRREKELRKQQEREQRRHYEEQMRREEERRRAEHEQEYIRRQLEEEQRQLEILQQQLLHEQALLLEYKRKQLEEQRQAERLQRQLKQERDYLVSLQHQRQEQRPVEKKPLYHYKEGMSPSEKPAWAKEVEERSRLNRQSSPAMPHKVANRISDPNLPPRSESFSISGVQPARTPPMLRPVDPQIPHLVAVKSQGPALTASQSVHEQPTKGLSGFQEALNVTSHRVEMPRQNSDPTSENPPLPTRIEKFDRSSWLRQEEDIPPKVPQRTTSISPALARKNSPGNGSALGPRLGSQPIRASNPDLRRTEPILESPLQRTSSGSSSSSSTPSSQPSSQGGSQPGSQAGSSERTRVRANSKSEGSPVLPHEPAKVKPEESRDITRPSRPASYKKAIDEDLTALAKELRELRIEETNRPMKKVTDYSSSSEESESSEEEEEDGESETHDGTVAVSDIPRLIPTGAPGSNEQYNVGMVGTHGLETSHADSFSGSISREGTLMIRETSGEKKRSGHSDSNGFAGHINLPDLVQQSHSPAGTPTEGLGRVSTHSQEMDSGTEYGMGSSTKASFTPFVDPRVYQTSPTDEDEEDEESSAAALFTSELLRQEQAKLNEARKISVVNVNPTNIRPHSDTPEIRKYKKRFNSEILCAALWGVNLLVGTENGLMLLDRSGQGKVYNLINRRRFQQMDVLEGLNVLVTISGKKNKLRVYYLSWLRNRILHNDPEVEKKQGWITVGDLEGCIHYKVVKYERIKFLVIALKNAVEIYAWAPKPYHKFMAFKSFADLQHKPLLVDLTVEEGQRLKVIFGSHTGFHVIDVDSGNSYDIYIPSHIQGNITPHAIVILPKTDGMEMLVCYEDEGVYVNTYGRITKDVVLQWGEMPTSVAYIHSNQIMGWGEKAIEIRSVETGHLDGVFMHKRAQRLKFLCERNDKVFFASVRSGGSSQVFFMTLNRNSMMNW
# Receptor-type tyrosine-protein kinase FLT3 (Homo sapiens), sequence (P36888 whole entry, the tested form may be a part): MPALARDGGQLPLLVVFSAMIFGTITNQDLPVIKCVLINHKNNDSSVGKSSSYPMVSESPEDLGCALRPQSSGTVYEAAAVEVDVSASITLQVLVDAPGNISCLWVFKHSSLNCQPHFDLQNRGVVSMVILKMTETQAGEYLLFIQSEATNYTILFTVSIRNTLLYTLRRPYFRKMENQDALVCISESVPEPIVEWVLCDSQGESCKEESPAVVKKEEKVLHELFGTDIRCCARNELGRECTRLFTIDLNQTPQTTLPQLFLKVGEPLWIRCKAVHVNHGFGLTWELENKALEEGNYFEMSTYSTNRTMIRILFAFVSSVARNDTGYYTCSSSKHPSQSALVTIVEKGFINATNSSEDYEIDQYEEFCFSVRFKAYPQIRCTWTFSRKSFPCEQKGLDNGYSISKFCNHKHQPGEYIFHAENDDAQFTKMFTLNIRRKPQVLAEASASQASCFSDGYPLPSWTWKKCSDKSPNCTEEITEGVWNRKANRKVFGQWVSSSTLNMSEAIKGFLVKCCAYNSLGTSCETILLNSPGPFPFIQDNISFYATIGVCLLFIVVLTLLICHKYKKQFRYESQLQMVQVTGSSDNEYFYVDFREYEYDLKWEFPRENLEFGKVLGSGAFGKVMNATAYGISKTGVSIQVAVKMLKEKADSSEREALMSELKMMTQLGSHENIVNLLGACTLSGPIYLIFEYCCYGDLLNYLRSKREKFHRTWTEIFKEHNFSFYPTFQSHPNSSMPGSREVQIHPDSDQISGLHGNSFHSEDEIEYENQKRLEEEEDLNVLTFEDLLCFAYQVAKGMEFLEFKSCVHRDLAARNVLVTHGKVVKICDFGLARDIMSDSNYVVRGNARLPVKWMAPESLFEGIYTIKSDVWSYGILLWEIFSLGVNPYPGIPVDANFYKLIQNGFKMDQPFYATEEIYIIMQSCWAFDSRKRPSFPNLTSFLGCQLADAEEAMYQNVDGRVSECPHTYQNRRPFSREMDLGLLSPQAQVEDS
# Testis-specific serine/threonine-protein kinase 1 (Homo sapiens), sequence (Q9BXA7 whole entry, the tested form may be a part): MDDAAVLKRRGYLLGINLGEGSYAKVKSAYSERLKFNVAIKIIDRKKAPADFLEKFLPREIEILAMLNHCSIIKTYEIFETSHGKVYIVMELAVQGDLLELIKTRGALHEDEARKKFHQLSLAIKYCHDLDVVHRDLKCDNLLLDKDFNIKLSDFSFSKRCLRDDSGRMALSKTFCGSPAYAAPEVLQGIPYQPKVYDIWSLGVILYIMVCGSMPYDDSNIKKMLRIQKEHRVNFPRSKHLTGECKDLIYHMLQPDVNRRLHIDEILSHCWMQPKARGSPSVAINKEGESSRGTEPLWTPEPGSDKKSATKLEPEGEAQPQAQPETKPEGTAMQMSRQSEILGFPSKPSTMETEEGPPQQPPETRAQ
structure (smiles),measurement,setting,value
COc1cc(OC)c(Cl)c(N2Cc3cnc(Nc4ccc(F)cc4)nc3N(C3CCN(C(=O)/C=C/CN(C)C)CC3)C2=O)c1Cl,Activity,[1],82%
same,Activity,[2],11%
same,Activity,[3],96%
same,Activity,[4],94%
same,Activity,[5],89%
same,Activity,[6],99%
same,Activity,[7],99%
same,Activity,[8],0.6%
same,Activity,[9],100%
same,Activity,[10],100%
same,Activity,[11],87%
same,Activity,[12],88%
same,Activity,[13],83%
same,Activity,[14],100%
same,Activity,[15],86%
same,Activity,[16],52%
same,Activity,[17],100%
same,Activity,[18],100%
same,Activity,[19],100%
same,Activity,[20],100%
same,Activity,[21],100%

# Reference: ChEMBL document CHEMBL4043093, “2-Oxo-3, 4-dihydropyrimido[4, 5-d]pyrimidinyl derivatives as new irreversible pan fibroblast growth factor receptor (FGFR) inhibitors” (Eur J Med Chem, 2017)
